PREPL inhibitor = inhibits the human prolyl oligopeptidase-like enzyme. recombinant PREPL, fluorescence polarization activity-based probe. AID 2751. 320,000 compounds, 0.68% hits. inhibition, % at 5.96 µM;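 also: 0% = enzyme with DMSO and 100% = wells lacking enzyme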
MEKK2 mut-MEK5 = signal of MEK5 binding to mutant human MEKK2 PB1 domain | bead flow cytometry, Alexa488-MEK5 binding to MEKK2 mutant | percent response, % at 10 µM | 290,000 compounds, 0.35% hits; in the data active = percent response above about 24%, passing the limit was not always enough
Apaf1 inhib = inhibitors of human Apaf-1 apoptosome; inhibition, % at 20 µM; reconstituted apoptosome caspase-3 activity, DEVD-Rh110 fluorescence; 330,000 compounds, 0.71% hits; active = inhibition of at least 40% at 20 µM;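 also: plate controls were DMSO wells for no effect and DEVD-CHO caspase inhibitor wells for full effect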
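Material: biochemical Apaf-1 apoptosome reconstitution. Medium: Hepes buffer, pH 7.5. Also added: cytochrome c activation, bis-DEVD rhodamine 110 substrate. Timing: 30 min compound preincubation, 50 min activation, room temperature. Measured by: rhodamine 110 fluorescence at Ex 480/Em 540 nm.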
MEKK2 WT-MEK5 = raises or lowers MEK5 binding to wildtype human MEKK2 PB1 domain; Q9Y2U5; bead flow cytometry, Alexa488-MEK5 binding to MEKK2 WT; actives lie on both sides; binding response (% of control), % at 10 µM; 290,000 compounds, 1.1% hits; in the data active = binding response below about 67% or above about 130%
MEKK3 PB1 HTS = MEKK3-MEK5 PB1 interaction, increase or decrease. binding response (% of control), % at 10 µM. 290,000 compounds, 1.4% hits. Q99759. bead-based flow cytometry, Alexa488-MEK5 binding to MEKK3; actives lie on both sides; 0 = blocked by unlabeled MEK5, 100 = vehicle;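 active = binding response more than 3 SD above or below the average of its plate-row segment, actives on both sides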;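 also: Alexa488 bead fluorescence after subtracting the streptavidin-only scavenger bead signal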
UBC13 polyUb = inhibitors of human UBC13 polyubiquitin chain formation. TR-FRET. inhibition, % at 20 µM. 330,000 compounds, 0.47% hits. AID 485273; in the data active = inhibition above about 45%, passing the limit was not always enough
MEKK2wt confirm = raises or lowers MEK5 binding to wildtype human MEKK2, retest; binding response (% of control), % at 10 µM; bead flow cytometry, Alexa488-MEK5 binding to MEKK2 WT; actives lie on both sides; 5,900 compounds, 2.4% hits; shares compounds with MEKK3 PB1 HTS; AID 1892; in the data active = binding response below about 16% or above about 210%; inactive = in between
MEKK2mut-MEK5 = signal of MEK5 binding to mutant human MEKK2, retest; shares compounds with MEKK3 PB1 HTS; AID 1893; bead flow cytometry, Alexa488-MEK5 binding to MEKK2 mutant; 5,900 compounds, 2% hits; percent response, % at 10 µM; in the data active = percent response mostly above about 71%, no sharp cut-off; inactive = mostly below about 38%;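 also: higher means compound restores mutant binding toward wildtype level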
MEKK3-MEK5 inh = confirmation of inhibitors of MEK5 binding to human MEKK3; binding response (% of control), % at 10 µM; bead flow cytometry, Alexa488-MEK5 binding to MEKK3; hits give low values; shares compounds with MEKK3 PB1 HTS; 5,900 compounds, 1.8% hits;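 active = binding response below 72% of control, or above a set upper limit, though filed actives all read lower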;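 also: 100% = DMSO only wells and 0% = binding blocked by excess unlabeled MEK5; lower values mean stronger disruption of MEK5 binding to MEKK3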
PREPL confirm = confirmation of human PREPL enzyme inhibitors; AID 2803; 2,000 compounds, 67% hits; inhibition, % at 5.96 µM; recombinant PREPL, fluorescence polarization activity probe; shares compounds with PREPL inhibitor;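 also: 0% = protein with DMSO and 100% = wells lacking protein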
Casp3 counter = inhibits human caspase-3 in UBC13 counter-screen; shares compounds with UBC13 polyUb; Recombinant caspase-3, Caspase-Glo 3/7 luminescence, 60 min; inhibition, % at 20 µM; 1,400 compounds, 4% hits; AID 488856;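 active = mean inhibition across replicates above about 26%, limit read from the data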;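 also: plate controls were DMSO with caspase-3 for no effect and DMSO wells lacking enzyme for full effect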
UBC13 confirm = human UBC13 polyubiquitin inhibition, confirmed. UBC13 polyubiquitination, TR-FRET, biochemical. inhibition, % at 10 µM. shares compounds with UBC13 polyUb. 1,400 compounds, 68% hits; in the data active = inhibition above about 45%
Apaf-1 inh conf = confirmation of Apaf-1 inhibitors; shares compounds with Apaf1 inhib; reconstituted apoptosome, caspase-3 DEVD-Rh110 fluorescence; inhibition, % at 20 µM; 1,800 compounds, 25% hits; AID 504614;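 active = mean inhibition of at least 40% at 20 µM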;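 also: plate controls were DMSO wells for no effect and DEVD-CHO caspase inhibitor control wells for full effect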
Rh110 quench = counter-screen for Apaf-1 inhibitors: fluorescence interference; shares compounds with Apaf1 inhib; Rh110 fluorescence interference, quenched caspase reaction; activation (fluorescence interference), % at 20 µM; 1,800 tested, under 10 active;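 active = signal rise of 40% or more at 20 µM, treated as a fluorescence artifact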
Fluor interf inh = counter-screen for Apaf-1 inhibitors: fluorescence interference, dose response | shares compounds with Apaf1 inhib | fluorescence interference counterscreen, Apaf-1 assay format | IC50, µM | 460 tested, under 10 active | AID 588538; call rule not given here
Active calls of the source: *; nt = no result given; [ ] = another dose, or the depositor's remark. A selection: hits, their analogues and other compounds. The true share with any hit is near 3.1%. Rule as the data show it, unless noted: active = inhibition above about 43%; inactive = the rest.

SMILES	PREPL inhibitor	MEKK2 mut-MEK5	Apaf1 inhib	MEKK2 WT-MEK5	MEKK3 PB1 HTS	UBC13 polyUb	MEKK2wt confirm	MEKK2mut-MEK5	MEKK3-MEK5 inh	Casp3 counter	UBC13 confirm	Apaf-1 inh conf	Rh110 quench	others
CCN1CCN(Cc2ccc(NC(=O)c3ccc(C)c(NC(=O)c4csc(-c5ccncc5)n4)c3)cc2C(F)(F)F)CC1	3.3	9.0	58.5*	141.0*	101.0	24.4	172.0	38.0	104.0	nt	nt	28.4	1.0
Cc1ccc2oc(=O)c3cc(C(=O)NCCCN4CCN(C)CC4)sc3c2c1	5.5	7.0	1.2	113.0	108.0	14.3	nt	nt	nt	nt	nt	nt	nt
CSCCC(NS(=O)(=O)c1ccc2c(c1)OCCO2)C(=O)N(C)Cc1ccccc1F (centres undefined)	4.7	nt	2.8	nt	nt	13.2	nt	nt	nt	nt	nt	nt	nt
CCN1CCN(Cc2ccc(NC(=O)c3cc(NC(=O)c4cncc(-c5cccs5)c4)cc(OC)c3)cc2C(F)(F)F)CC1	-38.2	133.0*	67.9*	362.0*	118.0	102.2*	245.0*	193.0*	113.0	-6.7	90.7*	34.3	-2.0
CCOC(=O)c1ccc(NC(=O)CN2C(=O)NC3(CCCCCCC3)C2=O)cc1	-1.3	nt	9.6	nt	nt	4.9	nt	nt	nt	nt	nt	nt	nt
CCCCCCOc1ccc(/C(C)=N/NC2=NCCN2)cc1[N+](=O)[O-]	10.6	46.0	53.8*	203.0*	109.0	93.7*	226.0*	68.0	112.0	-8.9	97.8*	44.5*	11.0	Fluor interf inh=>100
COCCN(C(=O)COC(=O)c1ccc(Cl)nc1)c1c(N)n(Cc2ccccc2)c(=O)[nH]c1=O	0.4	nt	2.5	nt	nt	4.3	nt	nt	nt	nt	nt	nt	nt
COc1ccc(C(CCN2CCCC(C)C2)c2c(OC)cc(OC)c3c(-c4ccccc4)cc(=O)oc23)cc1 (centres undefined)	5.3	41.0*	54.4*	207.0*	110.0	58.9*	190.0	52.0	110.0	0.5	45.2*	25.6	0.9
CCN1/C(=C/C(C)=C/c2sc3ccccc3[n+]2CC)Sc2ccccc21	-403.0	-46.0	52.7*	1.0*[inhibitor]	25.0*[inhibitor]	-250.6	2.0*[inhibitor]	-39.0	44.0*	nt	nt	60.6*	29.6	Fluor interf inh=51.2*
Cc1ccc(S(=O)(=O)N2CCC(C(=O)OCC(=O)N3CCCC3=O)CC2)cc1C	-4.3	nt	4.5	nt	nt	-0.2	nt	nt	nt	nt	nt	nt	nt
CCCCCc1cc(=O)oc2c(C(CCN3CCCCC3)c3ccc4c(c3)OCO4)c(OC)cc(OC)c12 (centres undefined)	8.9	50.0*	65.9*	203.0*	110.0	13.2	226.0*	73.0*	108.0	nt	nt	38.9	18.4
COc1ccc(CCNC(=O)CCNC(=O)c2ccc([N+](=O)[O-])cc2)cc1	-1.3	2.0	-1.1	109.0	103.0	-8.4	nt	nt	nt	nt	nt	nt	nt
Cc1nc2sccn2c(=O)c1CCN1CCC(=C(c2ccc(F)cc2)c2ccc(F)cc2)CC1	1.8	12.0	42.3*	146.0*	86.0	45.3*	136.0	20.0	107.0	-1.4	22.2	18.8	8.5
COc1ccc(CNC(=O)[C@H](Cc2ccccc2)NC(=O)C2CCNCC2)cc1	2.3	0.0	-1.2	102.0	99.0	1.5	nt	nt	nt	nt	nt	nt	nt
CCN1CCN(Cc2ccc(NC(=O)c3cc(NC(=O)c4cc(-c5ccc(OC)cc5)n[nH]4)cc(OC)c3)cc2C(F)(F)F)CC1	-10.0	167.0*	56.3*	167.0*	125.0*	60.9*	312.0*	173.0*	117.0	1.7	44.3	18.3	5.3
C=CCn1c(SCC(=O)N(CC)C2CCS(=O)(=O)C2)nc2cc(C(=O)O)ccc2c1=O (centres undefined)	5.2	nt	10.4	nt	nt	-15.3	nt	nt	nt	nt	nt	nt	nt
COc1ccc(-n2nc3c(c2NC(=O)C(C)Oc2ccccc2)CS(=O)(=O)C3)cc1 (centres undefined)	-7.8	1.0	-1.8	104.0	99.0	-3.6	nt	nt	nt	nt	nt	nt	nt
CCCCNC(=O)C1CCCN(S(=O)(=O)c2c(C)noc2/C=C/c2cccs2)C1 (centres undefined)	2.2	-5.0	-11.7	93.0	95.0	-3.3	nt	nt	nt	nt	nt	nt	nt
CCCCCCCCCCOC(=O)Cn1c(COc2ccccc2C)[n+](C)c2ccccc21	-118.1	141.0*	80.8*	293.0*	115.0	45.2*	254.0*	150.0*	111.0	0.7	44.2	83.0*	24.7	Fluor interf inh=>100
O=C(CCN1C(=O)C2C3C=CC(C3)C2C1=O)N1CCN(c2ccc(F)cc2)CC1 (centres undefined)	22.2	-8.0	0.6	90.0	87.0	-9.2	nt	nt	nt	nt	nt	nt	nt
NCCCS(=O)(=O)O	14.5	2.0	-3.7	97.0	98.0	0.5	nt	nt	nt	nt	nt	nt	nt
COc1ccc(-n2c(O)c(C=Nc3ccccc3)c3ccccc3c2=O)cc1	-2.5	-13.0	-9.9	93.0	101.0	-14.4	nt	nt	nt	nt	nt	nt	nt
Cc1cccc(C(=O)NCCC(=O)NCc2ccccc2Cl)c1	0.9	nt	-1.8	nt	nt	8.4	nt	nt	nt	nt	nt	nt	nt
COc1ccc(C2CC(=O)Oc3c(C(CCN4CCCC(C)C4)c4ccc(N(C)C)cc4)c(OC)cc(OC)c32)cc1 (centres undefined)	44.3*	17.0	49.1*	152.0*	105.0	34.8	140.0	22.0	103.0	nt	nt	18.2	12.4	PREPL confirm=60.4*

High-throughput results as filed in PubChem BioAssay.
